In ChEMBL document CHEMBL1255284, “Aspergillus section Fumigati: antifungal susceptibility patterns and sequence-based identification” (2008):
In brackets after ≈: the same amount, converted by molar mass.

How the values were obtained:
[1] = test system: Aspergillus lentulus; assay: Antimicrobial activity against Aspergillus lentulus isolate CNM-CM-3537 obtained from sputum of patient after 48 hrs by broth microdilution method; type: functional; conditions: isolate CNM-CM-3537, 48 h
Outline: (§1)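 CLSI M38-A broth microdilution with modifications: RPMI 1640 with L-glutamine, 2% glucose, buffered to pH 7 with 0.165 M MOPS. Inoculum of 1 × 10^5 to 5 × 10^5 CFU/ml from 3- to 5-day-old cultures. Incubated 35°C, 48 h, humid. Visual reading with a mirror. MIC is complete growth inhibition; echinocandin MEC is hyphal morphological alteration. Azoles 8 to 0.015 μg/ml; others 16 to 0.03 μg/ml.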

[2] = test system: Aspergillus lentulus; assay: Antimicrobial activity against Aspergillus lentulus isolate CNM-CM-4426 obtained from sputum of patient after 48 hrs by broth microdilution method; type: functional; conditions: isolate CNM-CM-4426, 48 h; outline: as §1
[3] = test system: Aspergillus lentulus; assay: Antimicrobial activity against Aspergillus lentulus isolate CNM-CM-3134 obtained from sputum of patient after 48 hrs by broth microdilution method; type: functional; conditions: isolate CNM-CM-3134, 48 h; outline: as §1
[4] = test system: Aspergillus lentulus; assay: Antimicrobial activity against Aspergillus lentulus isolate CNM-CM-4428 obtained from skin of patient after 48 hrs by broth microdilution method; type: functional; conditions: isolate CNM-CM-4428, 48 h; outline: as §1
[5] = test system: Aspergillus lentulus; assay: Antimicrobial activity against Aspergillus lentulus isolate CNM-CM-3364 obtained from bronchoalveolar lavage fluid of patient after 48 hrs by broth microdilution method; type: functional; conditions: isolate CNM-CM-3364, Lung; outline: as §1
[6] = test system: Aspergillus fumisynnematus; assay: Antimicrobial activity against Aspergillus fumisynnematus isolate CNM-CM-4063 obtained from bronchoalveolar aspirate of patient after 48 hrs by broth microdilution method; type: functional; conditions: isolate CNM-CM-4063, Lung; outline: as §1
[7] = test system: Neosartorya hiratsukae; assay: Antimicrobial activity against Neosartorya hiratsukae isolate CNM-CM-3764 obtained from oropharyngeal exudate of patient after 48 hrs by broth microdilution method; type: functional; conditions: Aspergillus hiratsukae, isolate CNM-CM-3764, 48 h; outline: as §1
[8] = test system: Neosartorya hiratsukae; assay: Antimicrobial activity against Neosartorya hiratsukae isolate CNM-CM-3740 obtained from oropharyngeal exudate of patient after 48 hrs by broth microdilution method; type: functional; conditions: Aspergillus hiratsukae, isolate CNM-CM-3740, 48 h; outline: as §1
[9] = test system: Neosartorya hiratsukae; assay: Antimicrobial activity against Neosartorya hiratsukae isolate CNM-CM-3303 obtained from skin of patient after 48 hrs by broth microdilution method; type: functional; conditions: Aspergillus hiratsukae, isolate CNM-CM-3303, 48 h; outline: as §1
[10] = test system: Aspergillus lentulus; assay: Antimicrobial activity against Aspergillus lentulus isolate CNM-CM-4370 obtained from sputum of patient after 48 hrs by broth microdilution method; type: functional; conditions: isolate CNM-CM-4370, 48 h; outline: as §1
[11] = test system: Aspergillus lentulus; assay: Antimicrobial activity against Aspergillus lentulus isolate CNM-CM-4420 obtained from nail of patient after 48 hrs by broth microdilution method; type: functional; conditions: isolate CNM-CM-4420, 48 h; outline: as §1
[12] = test system: Aspergillus fumigatiaffinis; assay: Antimicrobial activity against Aspergillus fumigatiaffinis isolate CNM-CM-3227 obtained from bronchoalveolar lavage fluid of patient after 48 hrs by broth microdilution method; conditions: isolate CNM-CM-3227, Lung
[13] = test system: Aspergillus lentulus; assay: Antimicrobial activity against Aspergillus lentulus isolate CNM-CM-3599 obtained from sputum of patient after 48 hrs by broth microdilution method; type: functional; conditions: isolate CNM-CM-3599, 48 h; outline: as §1
[14] = test system: Aspergillus lentulus; assay: Antimicrobial activity against Aspergillus lentulus isolate CNM-CM-4330 obtained from sputum of patient after 48 hrs by broth microdilution method; type: functional; conditions: isolate CNM-CM-4330, 48 h; outline: as §1
[15] = test system: Aspergillus viridinutans; assay: Antimicrobial activity against Aspergillus viridinutans isolate CNM-CM-3147 obtained from oropharyngeal exudate of patient after 48 hrs by broth microdilution method; type: functional; conditions: isolate CNM-CM-3147, 48 h; outline: as §1
[16] = test system: Neosartorya hiratsukae; assay: Antimicrobial activity against Neosartorya hiratsukae isolate CNM-CM-4328 obtained from cornea of patient after 48 hrs by broth microdilution method; type: functional; conditions: Aspergillus hiratsukae, isolate CNM-CM-4328, Cornea; outline: as §1
[17] = test system: Aspergillus fumigatus; assay: Antimicrobial activity against Aspergillus fumigatus ATCC 2004305 after 48 hrs by broth microdilution method; type: functional; conditions: ATCC 2004305, 48 h
[18] = test system: Neosartorya hiratsukae; assay: Antimicrobial activity against Neosartorya hiratsukae isolate CNM-CM-3305 obtained from skin of patient after 48 hrs by broth microdilution method; type: functional; conditions: Aspergillus hiratsukae, isolate CNM-CM-3305, 48 h; outline: as §1
[19] = test system: Neosartorya pseudofischeri; assay: Antimicrobial activity against Neosartorya pseudofischeri isolate CNM-CM-3914 obtained from nail of patient after 48 hrs by broth microdilution method; type: functional; conditions: Aspergillus thermomutatus, isolate CNM-CM-3914, 48 h
Outline: (§2)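 CLSI M38-A broth microdilution with modifications: RPMI 1640 with L-glutamine, MOPS-buffered to pH 7, plus 2% glucose. Inoculum 1 × 10^5 to 5 × 10^5 CFU/ml from 3–5-day cultures. Incubated at 35°C for 48 h, humid. Read visually with a mirror. MIC = complete growth inhibition; echinocandin MEC = altered hyphal morphology. QC strain A. fumigatus ATCC 2004305.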

[20] = test system: Aspergillus lentulus; assay: Antimicrobial activity against Aspergillus lentulus isolate CNM-CM-4387 obtained from sputum of patient after 48 hrs by broth microdilution method; type: functional; conditions: isolate CNM-CM-4387, 48 h; outline: as §1
[21] = test system: Aspergillus lentulus; assay: Antimicrobial activity against Aspergillus lentulus isolate CNM-CM-1290 obtained from sputum of patient after 48 hrs by broth microdilution method; type: functional; conditions: isolate CNM-CM-1290, 48 h; outline: as §1
[22] = test system: Neosartorya pseudofischeri; assay: Antimicrobial activity against Neosartorya pseudofischeri isolate CNM-CM-2270 obtained from sputum of patient after 48 hrs by broth microdilution method; type: functional; conditions: Aspergillus thermomutatus, isolate CNM-CM-2270, 48 h; outline: as §2
[23] = test system: Aspergillus lentulus; assay: Antimicrobial activity against Aspergillus lentulus isolate CNM-CM-4415 obtained from sputum of patient after 48 hrs by broth microdilution method; type: functional; conditions: isolate CNM-CM-4415, 48 h; outline: as §1
[24] = test system: Neosartorya pseudofischeri; assay: Antimicrobial activity against Neosartorya pseudofischeri isolate CNM-CM-3769 obtained from sputum of patient after 48 hrs by broth microdilution method; type: functional; conditions: Aspergillus thermomutatus; outline: as §2
[25] = test system: Neosartorya pseudofischeri; assay: Antimicrobial activity against Neosartorya pseudofischeri isolate CNM-CM-4060 obtained from sputum of patient after 48 hrs by broth microdilution method; type: functional; conditions: Aspergillus thermomutatus; outline: as §2
[26] = test system: Aspergillus lentulus; assay: Antimicrobial activity against Aspergillus lentulus isolate CNM-CM-3538 obtained from sputum of patient after 48 hrs by broth microdilution method; type: functional; conditions: isolate CNM-CM-3538, 48 h; outline: as §1
[27] = test system: Aspergillus lentulus; assay: Antimicrobial activity against Aspergillus lentulus isolate CNM-CM-3583 obtained from sputum of patient after 48 hrs by broth microdilution method; type: functional; conditions: isolate CNM-CM-3583, 48 h; outline: as §1
[28] = test system: Aspergillus viridinutans; assay: Antimicrobial activity against Aspergillus viridinutans isolate CNM-CM-4518 obtained from nail of patient after 48 hrs by broth microdilution method; type: functional; conditions: isolate CNM-CM-4518, 48 h; outline: as §1
[29] = test system: Aspergillus fumigatiaffinis; assay: Antimicrobial activity against Aspergillus fumigatiaffinis isolate CNM-CM-2280 obtained from sputum of patient after 48 hrs by broth microdilution method; conditions: isolate CNM-CM-2280, 48 h

| Structure (SMILES) | MIC [1] | MIC [2] | MIC [3] | MIC [4] | MIC [5] | MIC [6] | MIC [7] | MIC [8] | MIC [9] | MIC [10] | MIC [11] | MIC [12] | MIC [13] | MIC [14] | MIC [15] | MIC [16] | MIC [17] | MIC [18] | MIC [19] | MIC [20] | further results |
| --- | --- | --- | --- | --- | --- | --- | --- | --- | --- | --- | --- | --- | --- | --- | --- | --- | --- | --- | --- | --- | --- |
| CC[C@@H]([C@H](C)O)n1ncn(-c2ccc(N3CCN(c4ccc(OC[C@@H]5CO[C@@](Cn6cncn6)(c6ccc(F)cc6F)C5)cc4)CC3)cc2)c1=O [POSACONAZOLE] | 0.28 µg/mL (≈ 0.4 µM) | 0.2 µg/mL (≈ 0.285 µM) | 0.56 µg/mL (≈ 0.799 µM) | 0.62 µg/mL (≈ 0.885 µM) | 2 µg/mL (≈ 2.85 µM) | 0.12 µg/mL (≈ 0.171 µM) | 0.16 µg/mL (≈ 0.228 µM) | 0.1 µg/mL (≈ 0.143 µM) | 0.06 µg/mL (≈ 0.0856 µM) | 0.18 µg/mL (≈ 0.257 µM) | 0.33 µg/mL (≈ 0.471 µM) | 0.625 µg/mL (≈ 0.892 µM) | 0.5 µg/mL (≈ 0.713 µM) | 0.12 µg/mL (≈ 0.171 µM) | 0.41 µg/mL (≈ 0.585 µM) | 0.09 µg/mL (≈ 0.128 µM) | 0.03 µg/mL (≈ 0.0428 µM) | 0.045 µg/mL (≈ 0.0642 µM) | 0.5 µg/mL (≈ 0.713 µM) | 0.25 µg/mL (≈ 0.357 µM) | MIC [21]: 0.4 µg/mL (≈ 0.571 µM); MIC [22]: 0.31 µg/mL (≈ 0.442 µM); MIC [23]: 0.33 µg/mL (≈ 0.471 µM); MIC [24]: 0.25 µg/mL (≈ 0.357 µM); MIC [25]: 0.29 µg/mL (≈ 0.414 µM); MIC [26]: 0.75 µg/mL (≈ 1.07 µM); MIC [27]: 0.25 µg/mL (≈ 0.357 µM); MIC [28]: 0.25 µg/mL (≈ 0.357 µM); MIC [29]: 1.16 µg/mL (≈ 1.66 µM) |
| C[C@@H](c1nc(-c2ccc(C#N)cc2)cs1)[C@](O)(Cn1cncn1)c1ccc(F)cc1F [RAVUCONAZOLE] | 3 µg/mL (≈ 6.86 µM) | 5.33 µg/mL (≈ 12.2 µM) | 6 µg/mL (≈ 13.7 µM) | 5 µg/mL (≈ 11.4 µM) | 5.6 µg/mL (≈ 12.8 µM) | 0.83 µg/mL (≈ 1.9 µM) | 1.33 µg/mL (≈ 3.04 µM) | 0.66 µg/mL (≈ 1.51 µM) | 0.375 µg/mL (≈ 0.857 µM) | 5.33 µg/mL (≈ 12.2 µM) | 4 µg/mL (≈ 9.14 µM) | 5 µg/mL (≈ 11.4 µM) | 2 µg/mL (≈ 4.57 µM) | 1.5 µg/mL (≈ 3.43 µM) | 5.66 µg/mL (≈ 12.9 µM) | 0.5 µg/mL (≈ 1.14 µM) | 0.25 µg/mL (≈ 0.571 µM) | 0.25 µg/mL (≈ 0.571 µM) | 4 µg/mL (≈ 9.14 µM) | 3 µg/mL (≈ 6.86 µM) | MIC [21]: 3.5 µg/mL (≈ 8 µM); MIC [22]: 3.5 µg/mL (≈ 8 µM); MIC [23]: 4.66 µg/mL (≈ 10.7 µM); MIC [24]: 2 µg/mL (≈ 4.57 µM); MIC [25]: 3.33 µg/mL (≈ 7.61 µM); MIC [26]: 7 µg/mL (≈ 16 µM); MIC [27]: 2 µg/mL (≈ 4.57 µM); MIC [28]: 4 µg/mL (≈ 9.14 µM); MIC [29]: 6 µg/mL (≈ 13.7 µM) |
